System: Fibroblast
Experiment: Multiplex assay against human fibroblast
Format: toxicity, cell-based
Outline: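 Values for tubulin, mitochondrial-mass and membrane-permeability phenotypes are per cents of cells with healthy nuclei. These cells were identified by CellPathfinder machine-learning gating of live cells that had been stained at seeding with Hoechst33342, BioTracker Green Microtubule Cytoskeleton Dye, MitoTracker Red and Annexin V Alexa Fluor 680 and imaged on a CQ1 microscope at 37°C and 5% CO2 after compound addition. The gating first set Hoechst high-intensity objects apart from normal cells, then split normal cells into healthy, pyknosed or fragmented nuclei, and pyknosed cells into mitotic or apoptotic.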

[1] = 12 h, 1 µM, compound concentration 1 uM, replicate 1
[2] = 12 h, 1 µM, compound concentration 1 uM, replicate 2
[3] = 12 h, 10 µM, compound concentration 10 uM, replicate 1
[4] = 12 h, 10 µM, compound concentration 10 uM, replicate 2
[5] = 24 h, 1 µM, compound concentration 1 uM, replicate 1
[6] = 24 h, 1 µM, compound concentration 1 uM, replicate 2
[7] = 24 h, 10 µM, compound concentration 10 uM, replicate 1
[8] = 24 h, 10 µM, compound concentration 10 uM, replicate 2
[9] = 48 h, 1 µM, compound concentration 1 uM, replicate 1
[10] = 48 h, 1 µM, compound concentration 1 uM, replicate 2
[11] = 48 h, 10 µM, compound concentration 10 uM, replicate 1
[12] = 48 h, 10 µM, compound concentration 10 uM, replicate 2

Q: What does the source list for `COc1cc2nc(N3CCN(C(=O)c4ccco4)CC3)nc(N)c2cc1OC.Cl` [PRAZOSIN HYDROCHLORIDE]?
A: Population Apoptotic (%) [1]: 38%; Population Fragmented Nuclei (%) [1]: 22%; Population Healthy Nuclei (%) [1]: 57%; Population Hoechst High Intensity Objects (%) [1]: 1%; Population Membrane Permeable-Phenotype (%) [1]: 1%; Population Mitochondria Different-Phenotype (%) [1]: 1%; Population Mitotic Cells (%) [1]: 61%; Population Normal (%) [1]: 98%; Population Pyknosed Nuclei (%) [1]: 19%; Population Tubulin-Different-Phenotype (%) [1]: 26%; Total Cell Count [1]: 174; Population Apoptotic (%) [2]: 49%; Population Fragmented Nuclei (%) [2]: 20%; Population Healthy Nuclei (%) [2]: 52%; Population Hoechst High Intensity Objects (%) [2]: 4%; Population Membrane Permeable-Phenotype (%) [2]: 5%; Population Mitochondria Different-Phenotype (%) [2]: 7%; Population Mitotic Cells (%) [2]: 50%; Population Normal (%) [2]: 95%; Population Pyknosed Nuclei (%) [2]: 27%; Population Tubulin-Different-Phenotype (%) [2]: 46%; Total Cell Count [2]: 194; Population Apoptotic (%) [3]: 44%; Population Fragmented Nuclei (%) [3]: 23%; Population Healthy Nuclei (%) [3]: 64%; Population Hoechst High Intensity Objects (%) [3]: 1%; Population Membrane Permeable-Phenotype (%) [3]: 0%; Population Mitochondria Different-Phenotype (%) [3]: 7%; Population Mitotic Cells (%) [3]: 56%; Population Normal (%) [3]: 98%; Population Pyknosed Nuclei (%) [3]: 12%; Population Tubulin-Different-Phenotype (%) [3]: 49%; Total Cell Count [3]: 198; Population Apoptotic (%) [4]: 31%; Population Fragmented Nuclei (%) [4]: 35%; Population Healthy Nuclei (%) [4]: 42%; Population Hoechst High Intensity Objects (%) [4]: 5%; Population Membrane Permeable-Phenotype (%) [4]: 9%; Population Mitochondria Different-Phenotype (%) [4]: 3%; Population Mitotic Cells (%) [4]: 68%; Population Normal (%) [4]: 94%; Population Pyknosed Nuclei (%) [4]: 21%; Population Tubulin-Different-Phenotype (%) [4]: 65%; Total Cell Count [4]: 155; Population Apoptotic (%) [5]: 50%; Population Fragmented Nuclei (%) [5]: 20%; Population Healthy Nuclei (%) [5]: 63%; Population Hoechst High Intensity Objects (%) [5]: 2%; Population Membrane Permeable-Phenotype (%) [5]: 0%; Population Mitochondria Different-Phenotype (%) [5]: 2%; Population Mitotic Cells (%) [5]: 50%; Population Normal (%) [5]: 97%; Population Pyknosed Nuclei (%) [5]: 15%; Population Tubulin-Different-Phenotype (%) [5]: 28%; Total Cell Count [5]: 181; Population Apoptotic (%) [6]: 45%; Population Healthy Nuclei (%) [6]: 57%; Population Hoechst High Intensity Objects (%) [6]: 7%; Population Membrane Permeable-Phenotype (%) [6]: 12%; Population Mitochondria Different-Phenotype (%) [6]: 3%; Population Mitotic Cells (%) [6]: 54%; Population Normal (%) [6]: 92%; Population Pyknosed Nuclei (%) [6]: 21%; Population Tubulin-Different-Phenotype (%) [6]: 58%; Total Cell Count [6]: 185; Population Apoptotic (%) [7]: 46%; Population Fragmented Nuclei (%) [7]: 23%; Population Healthy Nuclei (%) [7]: 69%; Population Hoechst High Intensity Objects (%) [7]: 3%; Population Membrane Permeable-Phenotype (%) [7]: 0%; Population Mitochondria Different-Phenotype (%) [7]: 6%; Population Mitotic Cells (%) [7]: 53%; Population Normal (%) [7]: 96%; Population Pyknosed Nuclei (%) [7]: 6%; Population Tubulin-Different-Phenotype (%) [7]: 45%; Total Cell Count [7]: 201; Population Apoptotic (%) [8]: 61%; Population Fragmented Nuclei (%) [8]: 35%; Population Healthy Nuclei (%) [8]: 49%; Population Hoechst High Intensity Objects (%) [8]: 7%; Population Membrane Permeable-Phenotype (%) [8]: 10%; Population Mitochondria Different-Phenotype (%) [8]: 11%; Population Mitotic Cells (%) [8]: 38%; Population Normal (%) [8]: 92%; Population Pyknosed Nuclei (%) [8]: 15%; Population Tubulin-Different-Phenotype (%) [8]: 73%; Total Cell Count [8]: 152; Population Apoptotic (%) [9]: 52%; Population Fragmented Nuclei (%) [9]: 24%; Population Healthy Nuclei (%) [9]: 62%; Population Hoechst High Intensity Objects (%) [9]: 3%; Population Membrane Permeable-Phenotype (%) [9]: 0%; Population Mitochondria Different-Phenotype (%) [9]: 1%; Population Mitotic Cells (%) [9]: 47%; Population Normal (%) [9]: 96%; Population Pyknosed Nuclei (%) [9]: 13%; Population Tubulin-Different-Phenotype (%) [9]: 22%; Total Cell Count [9]: 182; Population Apoptotic (%) [10]: 66%; Population Fragmented Nuclei (%) [10]: 29%; Population Healthy Nuclei (%) [10]: 56%; Population Membrane Permeable-Phenotype (%) [10]: 8%; Population Mitochondria Different-Phenotype (%) [10]: 6%; Population Mitotic Cells (%) [10]: 33%; Population Pyknosed Nuclei (%) [10]: 14%; Population Tubulin-Different-Phenotype (%) [10]: 57%; Total Cell Count [10]: 197; Population Apoptotic (%) [11]: 66%; Population Fragmented Nuclei (%) [11]: 25%; Population Healthy Nuclei (%) [11]: 68%; Population Hoechst High Intensity Objects (%) [11]: 1%; Population Membrane Permeable-Phenotype (%) [11]: 0%; Population Mitochondria Different-Phenotype (%) [11]: 4%; Population Mitotic Cells (%) [11]: 33%; Population Normal (%) [11]: 98%; Population Pyknosed Nuclei (%) [11]: 6%; Population Tubulin-Different-Phenotype (%) [11]: 32%; Total Cell Count [11]: 201; Population Apoptotic (%) [12]: 46%; Population Fragmented Nuclei (%) [12]: 42%; Population Healthy Nuclei (%) [12]: 49%; Population Hoechst High Intensity Objects (%) [12]: 5%; Population Membrane Permeable-Phenotype (%) [12]: 5%; Population Mitochondria Different-Phenotype (%) [12]: 5%; Population Mitotic Cells (%) [12]: 53%; Population Normal (%) [12]: 94%; Population Pyknosed Nuclei (%) [12]: 8%; Population Tubulin-Different-Phenotype (%) [12]: 48%; Total Cell Count [12]: 170
